Kir21 block: Kir2.1 (mouse) channel inhibition. P35561. HEK293-Kir2.1, FluxOR thallium flux fluorescence; hits give low values. B-score at 10 µM. hit rate 0.85% among 310,000;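 active = fluorescence ratio B-score at or below minus 3 SD of library scores, with starting-brightness B-score within 2 SD, cut at about -4.2 in these data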;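 also: channel flux triggered by added potassium and thallium sulfate stimulus; B-score of peak minus minimum fluorescence over baseline after thallium stimulus; more negative B-score means stronger Kir2.1 block with less thallium influx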
KCNQ1 pot: potentiators or activators of human KCNQ1 potassium channel | B-score at 10 µM | AID 2648 | hit rate 0.35% among 310,000 | P51787 | CHO-K1 KCNQ1, thallium flux FluxOR fluorescence; hits give high values;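 active = fluorescence ratio B-score, a plate-corrected score, at least three library SD, with initial intensity B-score within 5 SD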
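Assay system: CHO-K1 cells stably expressing KCNQ1. Medium: assay buffer for compound exposure, DMSO matched across wells. Timing: 37 °C overnight plating, 90-min dark dye load, 20-min compound pretreatment. Signal: kinetic FluxOR fluorescence, 10 s baseline plus 110 s post-stimulus.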
KCNQ1 inh: inhibitors of human KCNQ1 potassium channel; B-score at 10 µM; P51787; AID 2642; CHO-K1 KCNQ1, FluxOR thallium flux fluorescence; hits give high values; hit rate 1.3% among 310,000;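 active = compounds whose thallium flux B-score, printed positive for inhibition, exceeds three library SD while starting fluorescence stays within three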;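 also: channel opened by potassium depolarization with thallium stimulus after 20 min compound exposure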
KCNK3 block: human KCNK3 channel inhibition, primary screen | B-score at 10 µM | hit rate 0.84% among 340,000 | CHO-KCNK3 thallium flux, FluxOR fluorescence; hits give low values | AID 602410;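 active = B-score under library mean minus 4 SD, starting fluorescence ratio at most library mean plus 5 SD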;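 also: more negative B-score means stronger inhibition of thallium flux through KCNK3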
KCNK9 block: inhibitors of human KCNK9 two-pore domain potassium channel | Q9NPC2 | HEK293 KCNK9, FluxOR thallium flux fluorescence; hits give low values | B-score at 10 µM | hit rate 1.2% among 310,000 | AID 488922;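 active = ratio B-score over 3 SD below the library mean, with starting fluorescence within 5 SD of its mean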;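 also: negative B-score means less thallium flux so channel inhibition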
hERG protect: shields human hERG channel from block by proarrhythmic agents | AID 1511 | hit rate 0.51% among 310,000 | activation (rescue from dofetilide block), less the hit threshold, % at 10 µM | Q12809 | CHO-hERG, FluxOR thallium flux, dofetilide IC70 present;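 active = activation above the mean of controls blocked by dofetilide plus 5 SD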;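 also: thallium influx through hERG after potassium depolarization seen as dye fluorescence rise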
Target sequence (Q12809 whole entry, looked up): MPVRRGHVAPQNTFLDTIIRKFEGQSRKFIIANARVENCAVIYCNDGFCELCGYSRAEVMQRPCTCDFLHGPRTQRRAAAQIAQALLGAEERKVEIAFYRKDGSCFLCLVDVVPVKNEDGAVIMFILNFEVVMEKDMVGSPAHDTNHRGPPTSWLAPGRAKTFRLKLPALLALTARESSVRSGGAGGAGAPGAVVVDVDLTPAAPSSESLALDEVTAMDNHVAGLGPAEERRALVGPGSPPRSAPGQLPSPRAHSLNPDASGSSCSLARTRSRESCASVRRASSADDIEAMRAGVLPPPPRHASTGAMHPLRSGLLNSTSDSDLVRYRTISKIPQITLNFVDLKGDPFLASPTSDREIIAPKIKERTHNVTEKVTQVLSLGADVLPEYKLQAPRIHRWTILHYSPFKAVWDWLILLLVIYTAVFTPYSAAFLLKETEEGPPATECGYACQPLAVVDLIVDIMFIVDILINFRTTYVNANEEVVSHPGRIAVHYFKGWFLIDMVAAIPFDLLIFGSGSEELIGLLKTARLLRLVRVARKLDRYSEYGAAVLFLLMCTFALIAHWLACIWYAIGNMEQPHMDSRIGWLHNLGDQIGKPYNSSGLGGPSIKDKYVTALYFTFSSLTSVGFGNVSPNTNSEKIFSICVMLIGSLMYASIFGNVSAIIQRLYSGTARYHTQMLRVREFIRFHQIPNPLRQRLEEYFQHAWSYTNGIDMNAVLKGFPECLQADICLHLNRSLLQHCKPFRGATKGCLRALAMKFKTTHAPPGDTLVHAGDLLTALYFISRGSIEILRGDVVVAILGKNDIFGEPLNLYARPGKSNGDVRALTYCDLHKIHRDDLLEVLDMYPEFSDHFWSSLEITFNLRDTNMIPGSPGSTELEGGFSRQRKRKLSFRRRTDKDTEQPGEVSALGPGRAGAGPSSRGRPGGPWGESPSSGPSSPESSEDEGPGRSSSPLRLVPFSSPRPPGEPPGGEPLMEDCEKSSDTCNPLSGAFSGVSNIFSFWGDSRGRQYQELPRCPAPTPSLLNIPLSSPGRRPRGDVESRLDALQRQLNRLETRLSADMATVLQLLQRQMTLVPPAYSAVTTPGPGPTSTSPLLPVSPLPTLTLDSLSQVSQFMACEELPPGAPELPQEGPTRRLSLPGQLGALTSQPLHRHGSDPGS
KCNK9 inh conf: confirmation of human KCNK9 potassium channel inhibitors; shares compounds with KCNK9 block; HEK293 KCNK9 cells, FluxOR thallium flux fluorescence; inhibition, % at 10 µM; hit rate 43% among 4,900;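 active = thallium signal inhibited by more than 5 SD of the compound-free buffer control wells, on both duplicate plates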
Kir2-1 spec: mouse Kir2.1 off-target activity of KCNK9 modulators | shares compounds with KCNK9 block | Kir2.1 cells, FluxOR thallium flux fluorescence | inhibition, % at 10 µM | hit rate 4% among 4,900 | AID 492993;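 active = thallium signal drop more than 5 SD beyond the mean of the no-compound control wells, seen in both duplicate plates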;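 also: signal is fluorescence rise after thallium addition divided by baseline fluorescence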
HEK293 Tl ctr: second check of KCNK9 modulator effects in non-induced HEK293 cells. hit rate 40% among 4,900. inhibition, % at 10 µM. AID 492997. FluxOR thallium flux. shares compounds with KCNK9 block;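 active = thallium signal drop beyond 5 SD of the untreated control mean, on both duplicate plates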
Numbers stand for hits. This is a sample that favours compounds with a hit; in the whole collection about 3.7% have one here.

CN(C)c1ccc(/C=C/c2nnnn2-c2ccccc2)cc1 was read as Kir21 block inactive, KCNQ1 pot inactive, KCNQ1 inh inactive, KCNK3 block inactive, KCNK9 block inactive and hERG protect inactive.
Screening COc1ccc(N2CCN(C3CCCCC3NS(=O)(=O)c3ccc(Cl)cc3)CC2)cc1 (stereo not given) returned Kir21 block inactive, KCNQ1 pot inactive, KCNQ1 inh inactive, KCNK3 block inactive, KCNK9 block inactive, hERG protect inactive, KCNK9 inh conf inactive, Kir2-1 spec inactive and HEK293 Tl ctr inactive.
COC(=O)CSc1nnc(-c2cccnc2)n1-c1cc(OC)cc(OC)c1 was read as Kir21 block inactive, KCNQ1 pot inactive, KCNQ1 inh inactive, KCNK3 block inactive, KCNK9 block inactive and hERG protect inactive.
Screening CCOC(=O)c1c(NC(=O)C2CCCCC2)sc2c1CCN(C(C)C)C2 returned Kir21 block inactive, KCNQ1 pot inactive, KCNQ1 inh inactive, KCNK3 block inactive, KCNK9 block inactive and hERG protect inactive.
Cc1cc(C(=O)C(C)OC(=O)c2cnccn2)c(C)n1-c1ccccc1 (stereo not given) was read as Kir21 block inactive, KCNQ1 pot inactive, KCNQ1 inh inactive, KCNK3 block inactive, KCNK9 block inactive and hERG protect inactive.
Screening Cc1ccc(CNC(=O)C2CC3Cn4c(nc5cc(Cl)c(Cl)cc54)C3N2C)o1 (stereo not given) returned Kir21 block inactive, KCNQ1 pot inactive, KCNQ1 inh inactive, KCNK3 block inactive, KCNK9 block inactive and hERG protect inactive.
Screening Cc1c(Cc2ccccc2)sc(/N=C/c2ccc3ccccc3c2)c1C(N)=O returned KCNK3 block inactive.
Screening Cc1nc(SCC(=O)NC(C)(C#N)C2CC2)c2c(-c3cccs3)csc2n1 (stereo not given) returned Kir21 block inactive, KCNQ1 pot inactive, KCNQ1 inh inactive, KCNK3 block inactive, KCNK9 block -11, hERG protect inactive, KCNK9 inh conf 48%, Kir2-1 spec inactive and HEK293 Tl ctr inactive.
Screening NC(=O)NCC(c1ccccc1)C1CCCCC1 (stereo not given) returned Kir21 block inactive, KCNQ1 pot inactive, KCNQ1 inh inactive, KCNK3 block inactive, KCNK9 block inactive and hERG protect inactive.
Screening Cc1ccc(-n2ncc3c(=O)n(CC(=O)N(C(C)C)C(C)C)cnc32)cc1 returned Kir21 block inactive, KCNQ1 pot inactive, KCNQ1 inh inactive, KCNK3 block inactive, KCNK9 block inactive and hERG protect inactive.
For CCOc1ccc(/C=C2\SC(=S)N(NS(=O)(=O)c3ccc(C)cc3)C2=O)cc1OC the results were Kir21 block inactive, KCNQ1 pot inactive, KCNQ1 inh inactive, KCNK3 block inactive, KCNK9 block inactive, hERG protect inactive, KCNK9 inh conf inactive, Kir2-1 spec inactive and HEK293 Tl ctr inactive.
For Cc1ccc(S(=O)(=O)/N=C2/NC(=O)/C(=C/c3ccccc3)S2)cc1 the results were Kir21 block inactive, KCNQ1 pot inactive, KCNQ1 inh inactive, KCNK3 block inactive, KCNK9 block inactive, hERG protect inactive, KCNK9 inh conf inactive, Kir2-1 spec inactive and HEK293 Tl ctr inactive.
Screening CC1(C)CC(=O)C2=C(C1)NC1=C(C(=O)c3ccccc31)C2c1ccc(O)cc1 (stereo not given) returned Kir21 block inactive, KCNQ1 pot inactive, KCNQ1 inh inactive, KCNK3 block inactive, KCNK9 block inactive and hERG protect inactive.

Screening data as filed in PubChem.
